{"source": "ChEMBL document CHEMBL1128590", "about": "“erbB-2 oncogene inhibition by geldanamycin derivatives: synthesis, mechanism of action, and structure-activity relationships” (J Med Chem, 1995)", "key": {"[1]": {"tested_on": "Mus musculus", "assay": "In vivo inhibition of p185 phosphotyrosine in nu/nu nude mice bearing Fisher rat embryo cells transfected with human erbB-2 at 400 mg/kg", "type": "functional", "summary_of_the_method": "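FRE/erbB-2 cells were implanted subcutaneously in CD-1 (nu/nu) mice. At days 12-14 (~1 cm) the mice received 400 mg/kg ip. After 3 h, tumours were excised and extracted to isolate p185 phosphotyrosine. The value is percent inhibition.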"}, "[2]": {"tested_on": "Mus musculus", "assay": "In vivo inhibition of p185 phosphotyrosine in nu/nu nude mice bearing Fisher rat embryo cells transfected with human erbB-2 at 200 mg/kg", "type": "functional", "summary_of_the_method": "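Nude CD-1 (nu/nu) mice bearing subcutaneous FRE/erbB-2 tumours were dosed ip at 200 mg/kg at days 12-14 (~1 cm tumours). Tumours were removed 3 h later and extracted for p185 phosphotyrosine. The value is percent inhibition.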"}, "[3]": {"tested_on": "SK-BR-3", "assay": "In vitro inhibition of p185 erbB-2 oncoprotein in human breast cancer SK-BR-3 cells", "type": "functional, cell-based", "summary_of_the_method": "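Cellular assay with read-out as depletion of p185 erbB-2 protein after drug treatment of the cells. This depletion tracks inhibition of p185 autophosphorylation.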"}}}
{"smiles": "CO[C@H]1/C=C\\C=C(/C)C(=O)NC2=CC(=O)C(N)=C(C[C@@H](C)C[C@H](OC)[C@H](O)[C@@H](C)/C=C(\\C)[C@@H]1OC(N)=O)C2=O", "values": [{"measurement": "inhibition in vivo at 400 mg/kg", "setting": "[1]", "result": 59, "unit": "%"}]}
{"smiles": "CO[C@H]1C[C@H](C)CC2=C(N3CCC3)C(=O)C=C(NC(=O)/C(C)=C/CC[C@H](OC)[C@@H](OC(N)=O)/C(C)=C/[C@H](C)[C@H]1O)C2=O", "values": [{"measurement": "inhibition in vivo at 400 mg/kg", "setting": "[1]", "result": 44, "unit": "%"}]}
{"smiles": "CO[C@H]1/C=C\\C=C(/C)C(=O)NC2=CC(=O)C(N)=C(C[C@@H](C)C[C@H](OC)[C@@H](F)[C@@H](C)/C=C(\\C)[C@@H]1OC(N)=O)C2=O", "values": [{"measurement": "inhibition in vivo at 200 mg/kg", "setting": "[2]", "result": 46, "unit": "%"}, {"measurement": "IC50", "setting": "[3]", "result": 140, "unit": "nM"}]}
{"smiles": "CO[C@H]1/C=C\\C=C(/C)C(=O)NC2=CC(=O)C(N3CCC3)=C(C[C@@H](C)C[C@H](OC)[C@H](OC(C)=O)[C@@H](C)/C=C(\\C)[C@@H]1OC(N)=O)C2=O", "values": [{"measurement": "inhibition in vivo at 200 mg/kg", "setting": "[2]", "result": 78, "unit": "%"}, {"measurement": "IC50", "setting": "[3]", "result": 70, "unit": "nM"}]}
